Screens from PubChem.
This excerpt belongs to a sample that is enriched for hits.
XBP1 UPR activ: activators of adaptive XBP1 UPR arm, primary screen, cell-based, CHO-XBP1 luciferase reporter, luminescence, uHTS; activation, % at 20 µM; IRE1-XBP1 UPR activation; percent of tunicamycin response, DMSO as zero; AID 463104, 2010; actives 0.33% (n = 330,000);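 active means versus positive control, 20 µM dose yields 30% or more activation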
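Material: IRE1-XBP1 luciferase reporter CHO line / Quantity: one thousand reporter cells per well / Buffer or medium: F12 with 10% serum / Compound: 20 µM single concentration, DMSO 1% / Times: 6 h treatment, 37 °C / Detection: Steady-Glo luciferase glow luminescence, 10 min after reagent addition / Benchmarks: tunicamycin high, DMSO low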
CHOP UPR activ: activators of apoptotic CHOP UPR arm, primary screen, cell-based, CHO-CHOP luciferase reporter, luminescence, uHTS; actives 0.34% (n = 330,000); AID 449763, 2010; UPR activation; percent of tunicamycin response over DMSO baseline; activation, % at 10 µM;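 active means at 10 µM dose, activation of 40% or more, normalized to positive control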
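Evaluation: % reporter activation, DMSO baseline versus tunicamycin full activation; System: CHO-CHOP luciferase reporter cell line; Input: 500 cells/well; Incubation: 6 h compound treatment, 37 °C; Measured by: Steady-Glo luciferase luminescence; Dosing: one dose, 10 µM in 0.5% DMSO; Buffer or medium: F12 medium, 10% FBS; Benchmarks: positive tunicamycin 10 µg/mL, negative DMSO alone.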
Dynein transport: inhibitors of GR-EGFP nuclear translocation, primary screen, dynein cargo transport inhibitor project, imaging, high-content, 3617.4 mouse cells; test concentration mostly 20 µM; stimulated with dexamethasone, 1 µM; hits give low values; z-score, hits read low; actives 0.47% (n = 220,000); AID 1381, 2008;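 active means plate z-score of nuclear minus cytoplasmic receptor signal below a set negative limit, without overly bright fluorescence or cell loss, cut at about -3.5 in these data, passing the limit was not always enough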;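 further: z-score of nuclear minus cytoplasmic ring GR-EGFP intensity difference per well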
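Buffer or medium: tet-free, stripped-serum medium; reagent: dexamethasone at 1.0 µM final, 30 min; incubation: 48 h induction, 1 h compound, 30 min dex at 37 °C; measured by: formaldehyde fixation, Hoechst nuclear stain, 10x automated fluorescence imaging; read-out: nuclear-to-cytoplasmic GR-EGFP distribution per well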
T cruzi inh: inhibitors of intracellular T. cruzi growth, primary screen, luminescence, NIH3T3 host cells; inhibition, % (no concentration beside the values); T. cruzi beta-gal in NIH3T3, 90 h; actives 1.4% (n = 300,000);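 active means mean inhibition across valid replicates above about 55%, limit read from the data; inconclusive means mean below that limit but half or more replicates reach it; inactive means mean below it, under half of replicates reach it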;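 further: signal also drops with host cell toxicity which is not excluded here; higher percent means less beta-gal luminescence so fewer parasites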
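Read-out: Parasite load inhibition, % | Test system: Mouse NIH/3T3 fibroblasts infected with β-gal-expressing T. cruzi Tulahuen C4 | Amount: 5,000 cells/well | Medium: DMEM, 2% fetal bovine serum | Signal: GalScreen β-gal luminescence, detergent lysis, 60 min | Timing: 3 h attach, ≥90 h co-culture | Also added: Tulahuen C4 trypomastigotes, 5000/well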
Lmaj promast: Leishmania major promastigote growth inhibition, primary screen; Leishmania major promastigotes, resazurin fluorescence viability; inhibition, % at 10 µM; actives 9% (n = 200,000); AID 1063, 2008; in the data active means inhibition above about 50%;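 further: promastigotes grown with compound for 44 hours at 28 °C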
CHOP inhibitor: inhibitors of CHOP promoter induction, primary screen, cell-based, unfolded protein response, luciferase reporter | actives 3.8% (n = 220,000) | inhibition, % at 10 µM | CHO-K1 CHOP-promoter luciferase, tunicamycin-induced, 15-18 h | AID 2732, 2010;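 active means compounds that reduced the stress-induced luciferase reporter signal by more than about 70% of percent inhibition, limit read from the data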
Each line names hits and unclear results; the compound was inactive in the other large screens.

OCCC1CN(C/C=C/c2ccco2)CCN1Cc1ccccc1 (configuration not stated)	none (no result: Dynein transport, Lmaj promast, CHOP inhibitor)
Cc1nn(C)c(C(=O)Nc2ccc(S(=O)(=O)NC34CC5CC(CC(C5)C3)C4)cc2)c1Br	T cruzi inh 59
CCN1CCN(CCOc2cccc(Oc3ccccc3)c2)CC1	T cruzi inh inconclusive, Lmaj promast 95
CCCCCCCCCCCC(=O)NC(C(=O)OCC)C(O)c1cccc([N+](=O)[O-])c1 (configuration not stated)	CHOP inhibitor 92
Cc1ccc(-c2csc3ncn(-n4c(C)ccc4C)c(=O)c23)o1	CHOP inhibitor 79
COc1cccc(OCCCN2CCCCC2)c1	Lmaj promast 96
COC(=O)c1[nH]c2cc(OC)ccc2c1NC(=O)CN1CCN(c2cccc(C)c2)C(C)C1 (configuration not stated)	CHOP inhibitor 89
O=C(CN1CCN(c2ccc(F)cc2)CC1)c1ccc(O)cc1O	none (no result: Dynein transport, Lmaj promast, CHOP inhibitor)
CCCC(=O)NC(=S)Nc1ccc(N2CCOCC2)c(Cl)c1	Lmaj promast 60.5
CCOC(=O)C1=C(C)N=c2s/c(=C\c3ccncc3)c(=O)n2C1c1ccc2c(c1)OCO2 (configuration not stated)	Lmaj promast 99
O=C1C=C(Nc2ccccc2O)c2ccccc2C1=O	Lmaj promast 100
O=C(Nc1ccccc1Br)C1CC(=O)N(c2ccc3c4c(cccc24)CC3)C1 (configuration not stated)	Lmaj promast 62
COc1cccc2[nH]c3c(N4CCN(Cc5ccc6c(c5)OCO6)CC4)ncnc3c12	Lmaj promast 89
COc1ccc(/C=N/NC(N)=S)cc1	none (no result: Lmaj promast)
COc1ccc(/C(C)=N/Nc2ccc(C(=O)O)cc2)c(OC)c1	Lmaj promast 53
CCCCc1ccc(NC(=S)NCc2cccs2)cc1	T cruzi inh 69, CHOP inhibitor 85
COc1ccccc1-c1nnc(SCC(=O)N2CCCCC2)o1	none (no result: Dynein transport, Lmaj promast, CHOP inhibitor)
COCCCN1CC(=O)N2C(c3cccc(OC)c3OC)c3[nH]c4ccccc4c3C[C@H]2C1=O (some centres not stated)	none (no result: Dynein transport, Lmaj promast, CHOP inhibitor)
Cc1cc(Br)ccc1OCCN1CCCC1	T cruzi inh 73 (no result: Dynein transport, Lmaj promast, CHOP inhibitor)
Cc1cccc(N=N/C(=C\O)C(=O)c2ccc(Br)cc2)c1	none
Cc1ccc2nc(SC(C)C(=O)NC3CCCC3)[nH]c2c1 (configuration not stated)	none (no result: Dynein transport, T cruzi inh, Lmaj promast, CHOP inhibitor)
S=C(NCCSCc1ccc(Cl)cc1Cl)Nc1ccccc1	Lmaj promast 84, CHOP inhibitor 81
CC1CCCN(CCOc2ccc(Br)cc2)C1 (configuration not stated)	Lmaj promast 51
N#CC1=C(N)SC(N)=C(C#N)C1Cc1ccccc1	Lmaj promast 55
O=C(NNc1cccc(Cl)c1)c1cccnc1Cl	Lmaj promast 88
CCOC(=O)C1(Cc2ccc(OC)cc2)CCN(C(=O)c2cc(C)on2)CC1	none (no result: Dynein transport, Lmaj promast, CHOP inhibitor)
Cc1ccoc1C(=O)Nc1ccc(CC(=O)O)cc1	CHOP inhibitor 73
O=C(CCc1nc2ccccc2c(=O)[nH]1)N1CCN(S(=O)(=O)c2ccc(F)cc2)CC1	none (no result: Dynein transport, T cruzi inh, Lmaj promast, CHOP inhibitor)
COCCn1nnnc1CN(CCc1ccc(OC)c(OC)c1)Cc1cc2ccc(C)cc2[nH]c1=O	Lmaj promast 97.3
Cc1ccc(C(C)C)cc1NC(=O)Nc1ccc([N+](=O)[O-])cc1	CHOP inhibitor 106 (no result: Lmaj promast)
CCOc1ccc(C2C(C(=O)Nc3ccccc3)=C(C)N=c3s/c(=C/c4cccc(OCC(=O)O)c4)c(=O)n32)cc1 (configuration not stated)	none
Cc1ccc(/C=N/c2sc3c(c2C#N)CCCCC3)o1	CHOP inhibitor 77.3
Cc1cc(N2CCN(C)CC2)nc2ccc(NC(=O)c3ccc4c(c3)OCO4)cc12	Lmaj promast 100 (no result: T cruzi inh)
COc1ccccc1NS(=O)(=O)c1ccc(C)c(NC(=O)c2ccc(S(=O)(=O)N3CCCCCC3)cc2)c1	Lmaj promast 96.9
Cc1ccc(SCC(=O)OCc2csc(CC(=O)Nc3ccccc3C)n2)cc1C	none (no result: Dynein transport, T cruzi inh, Lmaj promast, CHOP inhibitor)
CCOC(=O)C1CCN(C(=O)c2cc(COc3ccc(OC)c4ccccc34)on2)CC1	none (no result: Dynein transport, Lmaj promast, CHOP inhibitor)
CC(NC(=O)/C(=C/c1ccc(OC(F)F)cc1)c1ccccc1)c1ccccc1 (configuration not stated)	Lmaj promast 78.0
Cc1ccc(Cn2ccc(NC(=O)c3nn(C)cc3[N+](=O)[O-])n2)cc1	T cruzi inh inconclusive
O=C(NC(NC(=S)Nc1ccccc1)C(Cl)(Cl)Cl)c1cccc(Cl)c1 (configuration not stated)	T cruzi inh 65, Lmaj promast 75, CHOP inhibitor 86
CCn1c(SCC(=O)Nc2ccc(N3CCOCC3)cc2)nnc1-c1ccco1	none (no result: Dynein transport, Lmaj promast, CHOP inhibitor)
CCCCOc1ncnc2c1[nH]c1ccc(C)cc12	none (no result: Lmaj promast)
COc1ccc2[nH]c(C)c(C(=O)CN3CCN(C(=O)c4ccco4)CC3)c2c1	none
c1ccc(C(c2nnnn2Cc2ccco2)N2CCN(C3CCCC3)CC2)cc1 (configuration not stated)	none
COc1ccc(-c2nsc3c(N4CCCCC4)ncnc23)cc1	CHOP inhibitor 82
COC(=O)C1=C(CS(=O)(=O)c2ccc(OC)c(OC)c2)NC(=O)NC1c1ccc(O)c(OC)c1 (configuration not stated)	none (no result: Dynein transport, Lmaj promast, CHOP inhibitor)
CCOC(=O)C1(Cc2ccccc2)CCN(Cc2ccc(COC)o2)CC1	none
O=C1N/C(=N\N=C\c2ccc3ncccc3c2)SC1Cc1ccc(SC(F)F)cc1 (configuration not stated)	none
O=C(c1ccc(S(=O)(=O)N2CCCCC2)cc1)N(c1ccccn1)C1CCCCC1	none (no result: Lmaj promast)
Cc1ccccc1CN1CCCOCCS1(=O)=O	none (no result: Dynein transport, Lmaj promast, CHOP inhibitor)
CC(C)c1ccc(N(CC(=O)NC2CCCCC2)C(=O)CCC(=O)Nc2ccccn2)cc1	none (no result: Dynein transport, Lmaj promast, CHOP inhibitor)
CCOC(=O)C1(Cc2ccccc2)CCN(Cc2cccc3c2OCO3)CC1	Lmaj promast 66
Clc1ccc(C2=Nc3cc(Cl)ccc3OC2)cc1	none
COc1cc(NC(c2ccccc2)c2ccccc2)cc(OC)c1OC	Lmaj promast 96
CCOc1ccc(S(=O)(=O)N2CCOCC2)cc1NC(=O)CSCc1ccc(C)cc1	none (no result: Dynein transport, T cruzi inh, Lmaj promast, CHOP inhibitor)
Cc1cc(C)c(C)c(OCCCn2ccnc2)c1	T cruzi inh inconclusive, Lmaj promast 82
COc1ccc(Cl)c2c1[nH]c1nc(SCc3ccccn3)nnc12	Lmaj promast 52.4
Cc1ccc(C)c(OCCCCn2ccnc2)c1	T cruzi inh 71, Lmaj promast 99
CCC1CCc2c(c3ccccc3[nH]c2=O)O1 (configuration not stated)	none
CN(C(=O)COC(=O)CSc1ccc(C(N)=O)cc1[N+](=O)[O-])C1CCCCC1	none (no result: Dynein transport, Lmaj promast, CHOP inhibitor)
Cc1c(C(=O)NNC(=S)Nc2ccc(S(N)(=O)=O)cc2)oc2ccccc12	none (no result: Dynein transport, Lmaj promast, CHOP inhibitor)
